From PubChem
Hits are enriched below; roughly 3.7% of the tested compounds scored in any of these assays.
HCV NS3 hel inh = blocks Hepatitis C virus NS3 helicase unwinding | NS3 helicase DNA unwinding, Cy5 molecular beacon fluorescence | inhibition, % at 10.9 µM | 0.56% of 290,000 active | AID 1800;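 active means inhibition above the mean of all tested compounds plus 3 SD, set per campaign, cut at about 35% in these data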;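 further: 0% = DMSO wells and 100% = thioflavine S control wells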
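Test system: hepatitis C virus NS3 helicase domain fragment enzyme. Also added: annealed dual-labelled DNA beacon duplex, ATP-started. Timing: 60 min unwinding reaction at 25 °C after ATP addition. Technique: Cy5 fluorescence. Measure: % inhibition of unwinding.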
HCV core dimer = HCV core protein dimerization inhibition | TR-FRET GST/Flag-core106 dimerization, 1536-well | inhibition, % at 5 µM | 0.33% of 300,000 active | AID 1899;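 active means inhibition above the mean of all tested compounds plus 3 SD, set per screening campaign, cut at about 45% in these data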
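Assay system – GST-tagged and Flag-tagged HCV core protein residues 1-106 · Quantity – core106 proteins, GST 13.5 nM and Flag 17 nM · Benchmarks – unlabelled core106 and no-GST-core106 wells · Read-out basis – percent inhibition of core106 dimerization signal · Detection – time-resolved FRET, ex 340 nm, em 617 and 671 nm · Schedule – 4 h at 22.5 °C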
TAAR1 antag = antagonists of human TAAR1; inhibition, % at 3 µM; Q96RJ0; CHO RD-HGA16 TAAR1, Fluo-8 calcium fluorescence, antagonist; 1.5% of 360,000 active;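 active means inhibition above a per-plate cutoff, the mean inhibition of test compounds on that plate plus 3 SD, cut at about 49% in these data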;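 further: 0% = DMSO plus EC80 beta-PEA response and 100% = DMSO alone without agonist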
Target sequence (Q96RJ0 whole entry, looked up): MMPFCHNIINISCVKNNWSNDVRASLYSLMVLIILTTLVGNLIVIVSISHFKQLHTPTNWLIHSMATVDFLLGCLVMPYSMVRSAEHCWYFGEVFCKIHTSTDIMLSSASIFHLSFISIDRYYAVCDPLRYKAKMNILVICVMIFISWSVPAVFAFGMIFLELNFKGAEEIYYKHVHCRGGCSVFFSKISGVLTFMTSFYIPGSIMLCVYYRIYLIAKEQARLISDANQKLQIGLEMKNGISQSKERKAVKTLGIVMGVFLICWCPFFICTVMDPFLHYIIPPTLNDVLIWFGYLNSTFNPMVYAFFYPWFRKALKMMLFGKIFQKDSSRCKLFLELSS
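Test system: RD-HGA16 CHO cells with stable hTAAR1 and Gα16 / Probe or stimulus: EC80 β-phenethylamine stimulus / Times: seeding 17-24 h prior, 75-min 37 °C, 30-min RT dye loading / Detection: Fluo-8 calcium-sensitive fluorescence / Read-out basis: % inhibition scaled between DMSO and EC80 PEA controls / Repeats: singlicate, one well per test compound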
TAAR1 ag = agonists of human TAAR1. activation, % at 3 µM. Q96RJ0. AID 624467. CHO RD-HGA16 TAAR1, Fluo-8 calcium fluorescence; vehicle wells 0%, saturating PEA agonist 100%. 0.99% of 360,000 active;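 active means activation above the mean activation of all test compounds in the run plus 3 SD, cut at about 38% in these data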
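test system = CHO RD-HGA16 cells carrying human TAAR1 plus Gα16 | schedule = 17-24 h seeding, 75 min 37 °C dye, 30 min RT | compound dosing = 3 µM single concentration | control set = DMSO and PEA EC100 | replicates = n 1 | signal = Fluo-8 fluorescence, 5 s baseline then 140 s kinetic read | measure = percent activation vs PEA EC100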
rCAG binder = molecules binding r(CAG) RNA repeats; r(CAG) RNA repeat, TO-PRO-1 dye displacement fluorescence; inhibition, % at 3 µM; 1.3% of 370,000 active; AID 651821;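 active means inhibition above the plate cutoff, the mean of all test compounds on that plate plus 3 SD, cut at about 35% in these data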;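 further: 0% = DMSO alone and 100% = 100 µM mitoxantrone as full dye displacement; higher means more dye released from RNA so lower well fluorescence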
NS3 helicase cf = HCV NS3 helicase inhibition, confirmation assay | AID 1943 | shares compounds with HCV NS3 hel inh | inhibition, % at 10.9 µM | NS3 helicase DNA unwinding, Cy5 molecular beacon fluorescence | 31% of 1,600 active;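 active means inhibition above the mean of all tested compounds plus 3 SD, cutoff set per campaign, cut at about 36% in these data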
DNA FID counter = displaces DNA intercalator in HCV helicase counter-screen | shares compounds with HCV NS3 hel inh | DNA fluorescent intercalator displacement, fluorescence | inhibition, % at 7.9 µM | 4% of 1,600 active; in the data active means inhibition above about 37%;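 further: 0% = vehicle and 100% = reference compound; higher means more displacement of ethidium bromide from the DNA hairpin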
DNA FID DR = displaces fluorescent intercalator from DNA, HCV helicase counter-screen; shares compounds with HCV NS3 hel inh; fluorescent intercalator displacement from DNA, fluorescence; IC50, µM; 120 tested, under 10 active; AID 2172; call rule not given here
An asterisk follows results filed as active; i = inactive; . = no result shown.

SMILES	HCV NS3 hel inh	HCV core dimer	TAAR1 antag	TAAR1 ag	rCAG binder	NS3 helicase cf	DNA FID counter	others
O=C1/C(=C\c2cc(Br)cc(Br)c2O)SC(=S)N1Cc1ccccc1	57*	6	.	.	.	75*	29
CN(C)c1cccc2c(S(=O)(=O)N3CCCC3)cccc12	36*	-12	4	5	-1	-13	-15
CC(NCc1ccco1)C(=O)N1CCCN(C)CC1 (configuration not stated)	.	.	.	.	3	.	.
Cc1ccc(NC(=O)COc2ccccc2)cc1S(=O)(=O)N1CCCCCC1	.	4	37	4	1	.	.
O=C(O)c1cc(N/N=C/c2ccc(OCc3ccccc3)cc2)ccc1Cl	42*	7	-12	0	13	67*	5
O=C(CSc1nnc(-c2ccccc2F)n1-c1ccccc1)c1ccc2ccccc2c1	.	.	.	.	7	.	.
Cc1cc(NS(=O)(=O)c2ccc(NC(=O)/C=C/c3ccccc3)cc2)no1	5	-2	9	-2	30	.	.
Cc1c(C(=O)c2ccc(F)cc2F)c2ccccn2c1CCC#N	49*	-18	-10	2	-1	-7	14
COc1ccc(N=C2SC(CC(=O)Nc3ccccc3OC)C(=O)N2Cc2ccco2)cc1 (configuration not stated)	41*	14	-3	0	6	-14	-26
O=C(O)CCC(=O)N1N=C(c2c(-c3ccccc3)c3cc(Cl)ccc3[nH]c2=O)CC1c1ccco1 (configuration not stated)	41*	-2	0	5	19	48*	-17
COC(=O)[C@]12C[C@H](CC(=O)N3CCCCC3)C(=O)N(Cc3ccc(Cl)cc3Cl)C1=C[C@H](COCc1ccccc1)O[C@@H]2C	.	.	.	.	7	.	.
O=C1CSC(=S)N1/N=C/c1ccc(Cl)c([N+](=O)[O-])c1	44*	65*	.	.	.	51*	8
Cc1cc(C(=O)Nc2ccccc2C(=O)O)ccc1NC(=O)COc1ccccc1Cl	-4	15	-62	-1	12	.	.
O=C(N/N=C/c1cccnc1)c1ccccc1NS(=O)(=O)c1cccs1	0	-6	-17	2	18	.	.
CCCC(C(=O)O)N1C(=O)/C(=C/c2cccn2C)SC1=S (configuration not stated)	36*	-2	-9	1	30	39*	-16
COC(=O)[C@]12C[C@H](CC(=O)NCC34CC5CC(CC(C5)C3)C4)C(=O)N(Cc3ccc4c(c3)OCO4)C1=C[C@H](COCc1ccccc1)O[C@@H]2C	.	.	-33	1	10	.	.
O=C1NN(c2ccccc2)C(=O)/C1=C\c1ccccc1	49*	.	-5	14	10	-28	13
CC1=CC2=NC(=O)/C(=C/c3cccs3)C(=N)N2O1	2	-5	-34	3	-2	.	.
Cc1cc(NS(=O)(=O)c2ccc(NC(=O)CCc3ccccc3)cc2)no1	41*	4	-18	2	6	-31	-13
COC(=O)c1ccc(Cn2nnc3c(=O)[nH]c(C4CCCN(S(=O)(=O)c5cccc(Cl)c5)C4)nc32)cc1 (configuration not stated)	38*	32	-36	0	3	-3	-40
Cn1nc(C(F)(F)F)c(-c2cccc(C(F)(F)F)c2)c1NC(=O)c1nccnc1C(=O)O	51*	3	-16	5	1	7	-8
Cc1cc(C(=O)CSc2nn3c(=O)c(C(C)(C)C)nnc3s2)c(C)n1-c1ccc(F)cc1	40*	49*	17	-1	16	3	-27
O=C(Nc1cccc(C(F)(F)F)c1)c1cc[n+]([O-])cc1	-2	-3	-13	-1	2	.	.
C=CC[C@@H](CC(=O)N(CCO)Cc1ccccc1)C(=O)N[C@@H](COC(=O)[C@@H](CC=C)Cc1ccc(F)cc1)Cc1c[nH]c2ccccc12	.	.	17	7	6	.	.
CN(C)CC(=O)N[C@H]1C[C@@H]2O[C@@H](CO)CC[C@@H]2O[C@@H]1CCc1ccc(-c2ccc(F)cc2)cc1	.	.	.	.	-3	.	.
SMILES	HCV NS3 hel inh	HCV core dimer	TAAR1 antag	TAAR1 ag	rCAG binder	NS3 helicase cf	DNA FID counter	others
Cc1c(C(=O)c2ccc(F)cc2F)c2ccccn2c1CCc1ccccn1	.	.	14	0	4	.	.
COc1ccc(N(CC(=O)N2CCc3ccccc3C2)S(=O)(=O)c2c(C)[nH]c(=O)[nH]c2=O)cc1	6	-1	-8	1	8	.	.
CN(Cc1cccs1)C(=O)/C=C/c1ccccc1[N+](=O)[O-]	61*	3	-35	0	-2	-10	9
C=CCN1C(=O)[C@@H](CC(=O)N2CCN(C(=O)c3ccco3)CC2)[C@]2(C(=O)OCC)CCCCC/C=C/12	.	.	.	.	3	.	.
C[C@@H](C(=O)NC1CCCCC1)N1C(=O)N2CCc3c([nH]c4ccccc34)[C@@]2(C)C1=O	-17	1	9	1	-3	.	.
CCOc1ccc(NC(=O)CSc2nnc(-c3ccccc3)n2N)cc1	-9	-3	-14	7	0	.	.
C#CCN1CC(N(C)CCCO)CS1(=O)=O (configuration not stated)	.	.	.	.	3	.	.
CCCCOc1ccc(-c2cc(C(F)(F)F)c(C#N)c(SCC(=O)O)n2)cc1	43*	2	-2	2	6	81*	-14	DNA FID DR=i
Cn1c(SC2CCCC2)nnc1-c1ccco1	.	.	.	.	5	.	.
Cc1c(CC(=O)O)c(=O)oc2cc3oc4c(c3cc12)CCCC4	-1	2	-8	0	8	.	.
CCOc1ccc(NS(=O)(=O)c2ccc(N)cc2)cc1	-1	0	5	6	0	.	.
O=C(O)C1Nc2ccc(Br)cc2C2C=CCC12 (configuration not stated)	43*	23	.	.	.	88*	-4
NC(=O)c1ccc2c(=O)c(O)c(-c3cc(Cl)c(N)c(Cl)c3)[nH]c2c1	38*	-3	4	5	12	6	12
CC(C)(C)C(C(Oc1ccc(Cl)cc1)n1cncn1)n1nnnc1C(c1cccc(Cl)c1)N1CCCCC1 (configuration not stated)	39*	15	.	.	.	-8	-30
NS(=O)(=O)c1ccc(NC(=O)c2ccc(-c3ccccc3)cc2)cc1	22	.	-12	1	20	.	.
CC[C@H]1OC(=O)[C@H](C)[C@@H](O[C@H]2C[C@@](C)(OC)[C@@H](O)[C@H](C)O2)[C@H](C)[C@@H](O[C@@H]2O[C@H](C)C[C@H](N(C)C)[C@H]2O)[C@](C)(O)C[C@@H](C)C(=O)[C@H](C)[C@@H](O)[C@]1(C)O	47*	3	-9	0	14	75*	-25
Cc1c(C(=O)O)cccc1-c1ccc(/C=C2\SC(=O)NC2=O)o1	45*	-20	-14	2	1	-20	5
COc1ccc(OC)c(C2CC(=O)N3CN(c4ccccc4F)CSC3=C2C#N)c1 (configuration not stated)	40*	-7	-17	2	34	66*	3	DNA FID DR=>79
